Test results: ChEMBL document CHEMBL1143287, “Quinazolin-2-ylamino-quinazolin-4-ols as novel non-nucleoside inhibitors of bacterial DNA polymerase III” (Bioorg Med Chem Lett, 2009)
≈ marks a conversion by molar mass, not a printed value. Calls of active or inactive are those of the source. The calls are words filed in the database; no cut-off is given here.

Experiments:
[1] = (§1) Inhibition of Streptococcus pyogenes DNA polymerase 3
In short: (§2)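 S. pyogenes DNA polymerase III holoenzyme system reconstituted in 96- or 384-well format; inhibition read as prevention of duplex DNA formation, detected by fluorescence.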

[2] = tested on: Staphylococcus aureus; assay: Antibacterial activity against Staphylococcus aureus ATCC 29213 by broth microdilution assay in presence of 50% human serum; format: functional
[3] = Inhibition of mammalian DNA polymerase […] delta
[4] = tested on: Staphylococcus aureus; assay: Antibacterial activity against Staphylococcus aureus ATCC 29213 by broth microdilution assay; format: functional
[5] = tested on: Streptococcus pneumoniae; assay: Antibacterial activity against Streptococcus pneumoniae ATCC 49619 by broth microdilution assay; format: functional
[6] = tested on: Streptococcus pyogenes; assay: as §1; in short: as §2
[7] = tested on: Staphylococcus aureus; assay: Antibacterial activity against Staphylococcus aureus infected in mouse assessed as protection against bacterial infection at 25 mg/kg, ip administered as single dose measured 1 hr postinjection; format: functional; settings: route intraperitoneal

IC50 [1] [nM] | MIC [2] [µg/mL] | IC50 [3] [nM] | Compound | also measured
77800 | 64 | 1900 | COc1ccc2nc(Nc3nc(O)c4ccc(F)cc4n3)nc(C)c2c1 | 
> 100000 | 2 |  | COc1ccc2nc(Nc3nc(O)c4cccc(OC)c4n3)nc(C)c2c1 | Activity [3]: inactive
3100 |  |  | COc1cccc2c(C)nc(Nc3nc(O)c4ccccc4n3)nc12 | MIC [4]: 0.5 µg/mL (≈ 1.5 µM); MIC [5]: 0.25 µg/mL (≈ 0.75 µM)
209000 |  |  | Cc1ccc2nc(Nc3nc(O)c4ccccc4n3)nc(C)c2c1 | MIC [4]: 32 µg/mL (≈ 101 µM); MIC [5]: 16 µg/mL (≈ 50.4 µM)
70000 |  |  | COc1ccc2c(C)nc(Nc3nc(O)c4ccccc4n3)nc2c1 | MIC [4]: 32 µg/mL (≈ 96 µM); MIC [5]: 32 µg/mL (≈ 96 µM)
27100 |  |  | Cc1cc2nc(Nc3nc(O)c4ccccc4n3)nc(C)c2cc1C | MIC [4]: > 64 µg/mL; MIC [5]: 1 µg/mL (≈ 3.02 µM)
5500 |  | 5000 | COc1ccc2nc(Nc3nc(O)c4ccc(NC(C)=O)cc4n3)nc(C)c2c1 | 
2000 |  |  | COc1cc2nc(Nc3nc(O)c4ccccc4n3)nc(C)c2cc1OC | MIC [4]: 4 µg/mL (≈ 11 µM); MIC [5]: 1 µg/mL (≈ 2.75 µM)
500 | 1 | 200 | CNc1ccc2c(O)nc(Nc3nc(C)c4cc(OC)ccc4n3)nc2c1 | 
8700 |  | 14900 | COc1ccc2nc(Nc3nc(O)c4cc([N+](=O)[O-])ccc4n3)nc(C)c2c1 | 
2800 | 2 | 1700 | COc1ccc2nc(Nc3nc(O)c4cc(C)ccc4n3)nc(C)c2c1 | 
> 100000 | 64 | 400 | COc1ccc2nc(Nc3nc(O)c4ccc([N+](=O)[O-])cc4n3)nc(C)c2c1 | 
400 | 2 | 400 | COc1ccc2nc(Nc3nc(O)c4ccc(N(C)C)cc4n3)nc(C)c2c1 | 
 |  |  | COc1cc2nc(Nc3nc(OC)c4ccccc4n3)nc(C)c2cc1OC | Activity [6]: inactive
560 | 1 | 900 | COc1ccc2nc(Nc3nc(O)c4c(Cl)cccc4n3)nc(C)c2c1 | 
> 100000 |  |  | COc1ccc2nc(Nc3nc(O)c4ccc(Cl)cc4n3)nc(C)c2c1 | Activity [2]: inactive; Activity [3]: inactive
3800 | 2 | 1800 | COc1ccc2c(O)nc(Nc3nc(C)c4cc(OC)ccc4n3)nc2c1 | 
3700 | 1 | 2000 | COc1ccc2nc(Nc3nc(O)c4ccc(C)cc4n3)nc(C)c2c1 | Activity [7]: 50%
4800 |  |  | COc1ccc2nc(Nc3nc(O)c4ccccc4n3)nc(C)c2c1 | MIC [4]: 0.5 µg/mL (≈ 1.5 µM); MIC [5]: 0.25 µg/mL (≈ 0.75 µM)
600 | 2 | 1000 | COc1ccc2nc(Nc3nc(O)c4c(OC)cccc4n3)nc(C)c2c1 | 
700 | 2 | 1200 | COc1ccc2nc(Nc3nc(O)c4c(C)cccc4n3)nc(C)c2c1 | 
 |  |  | COc1cc2nc(N(C)c3nc(OC)c4ccccc4n3)nc(C)c2cc1OC | Activity [6]: inactive
400 | 1 | 400 | CCNc1ccc2c(O)nc(Nc3nc(C)c4cc(OC)ccc4n3)nc2c1 | 
4700 | 1 | 4900 | COc1ccc2nc(Nc3nc(O)c4ccc(N)cc4n3)nc(C)c2c1 | 
